The subject of test [1] is Vaccinia virus. The test can be described thus: Antiviral activity against Vaccinia virus in human E6SM cells assessed as reduction of virus-induced cytopathogenicity. Conditions: Orthopoxvirus vaccinia. The class given is functional. In outline: (§1)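 Confluent cell monolayers (E6SM, HEL, HeLa or Vero, per line) inoculated with 100 CCID50 virus; 1 h adsorption, residual virus removed, then incubated with compound at 400, 200, 100 … µg/ml. Cytopathicity scored once complete in untreated virus controls; MIC = concentration inhibiting virus-induced cytopathicity.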
On the technique in general: Cytopathic effects are the visible damage that an infection or toxin causes in cultured cells.

Test [2] concerns Vaccinia virus. The test can be described thus: Antiviral activity against Vaccinia virus in human HEL cells assessed as reduction of virus-induced cytopathogenicity. Format: functional. Conditions: Orthopoxvirus vaccinia. Summed up:
as §1

Converted amounts (≈) assume the structure as drawn.

`Nc1nc2c(ncn2COCCO)c(=O)[nH]1` [ACYCLOVIR]: the MIC in test [1] and in test [2] was over 400 µg/mL each time.

`C=CCn1c(COc2ccc(N)cc2)n[nH]c1=S`: the MIC in test [1] and in test [2] was over 400 µg/mL in each case.

With `C=CCNC(=S)Nc1ccc(-c2nnc(SCc3ccc(Cl)cc3Cl)n2-c2ccccc2)cc1`, the MIC in test [1] and in test [2] was over 16 µg/mL throughout.

Turning to `C=CCNC(=S)Nc1ccc(OCc2n[nH]c(=S)n2-c2ccccc2)cc1`, the MIC in test [1] and in test [2] was 240 µg/mL (≈ 604 µM) throughout.

For `CCNC(=S)Nc1ccc(OCc2n[nH]c(=S)n2CC)cc1`, the MIC in test [1] and in test [2] was 240 µg/mL (≈ 711 µM) throughout.

On to `NC(=O)c1ncn([C@@H]2O[C@H](CO)[C@@H](O)[C@H]2O)n1` [RIBAVIRIN], for which the MIC in test [1] and in test [2] was 48 µg/mL (≈ 197 µM) in each case.

On to `CCn1c(COc2ccc(NC(=S)Nc3ccccc3)cc2)n[nH]c1=S`, for which the MIC in test [1] and in test [2] was over 80 µg/mL throughout.

Turning to `C=CCn1c(COc2ccc(NC(=S)NCC)cc2)n[nH]c1=S`, the MIC in test [1] and in test [2] was over 400 µg/mL in each case.

Take `Nc1nc2c(ncn2COC(CO)CO)c(=O)[nH]1` [GANCICLOVIR]: the MIC in test [1] and in test [2] was over 100 µg/mL throughout.

Consider `C=CCNC(=S)Nc1ccc(OCc2n[nH]c(=S)n2C)cc1`, for which the MIC in test [1] and in test [2] was over 400 µg/mL each time.

Take `CNC(=S)Nc1ccc(OCc2n[nH]c(=S)n2-c2ccccc2)cc1`: the MIC in test [1] and in test [2] was over 400 µg/mL throughout.

Turning to `C=CCNC(=S)Nc1ccc(-c2n[nH]c(=S)n2CC=C)cc1`, the values for the MIC in test [1] and in test [2] were over 400 µg/mL and over 80 µg/mL, respectively.

As for `C=CCn1c(-c2ccc(NC(=S)Nc3ccccc3)cc2)n[nH]c1=S`, the MIC in test [1] and in test [2] was over 16 µg/mL each time.

Regarding `Cn1c(-c2ccc(NC(=S)Nc3ccccc3)cc2)n[nH]c1=S`, the MIC in test [1] and in test [2] was over 80 µg/mL in each case.

For `CCCCCCNC(=S)Nc1ccc(-c2n[nH]c(=S)n2-c2ccccc2)cc1`, the MIC in test [1] and in test [2] was over 16 µg/mL in each case.

For the compound `C=CCn1c(-c2ccc(NC(=S)NC)cc2)n[nH]c1=S`, the MIC in test [1] and in test [2] was 240 µg/mL (≈ 786 µM) throughout.

With `CNC(=S)Nc1ccc(OCc2n[nH]c(=S)n2C)cc1`, the MIC in test [1] and in test [2] was over 400 µg/mL each time.

Consider `CCn1c(COc2ccc(N)cc2)n[nH]c1=S`, for which the MIC in test [1] and in test [2] was 240 µg/mL (≈ 959 µM) in each case.

Consider `CCCCCCNC(=S)Nc1ccc(-c2n[nH]c(=S)n2CC)cc1`, for which the MIC in test [1] and in test [2] was over 80 µg/mL in each case.

As to `C=CCn1c(COc2ccc(NC(=S)Nc3ccccc3)cc2)n[nH]c1=S`, the MIC in test [1] and in test [2] was over 80 µg/mL each time.

As for `CCn1c(COc2ccc(NC(=S)NC)cc2)n[nH]c1=S`, the MIC in test [1] and in test [2] was over 400 µg/mL in each case.

Consider `CNC(=S)Nc1ccc(-c2n[nH]c(=S)n2-c2ccccc2)cc1`, for which the MIC in test [1] and in test [2] was over 80 µg/mL each time.

`Nc1ccc(OCc2n[nH]c(=S)n2-c2ccccc2)cc1`: the MIC in test [1] and in test [2] was over 400 µg/mL in each case.

Take `C=CCNC(=S)Nc1ccc(-c2n[nH]c(=S)n2CC)cc1`: the MIC in test [1] and in test [2] was 240 µg/mL (≈ 751 µM) throughout.

As to `CCNC(=S)Nc1ccc(-c2n[nH]c(=S)n2C)cc1`, the MIC in test [1] and in test [2] was 240 µg/mL (≈ 818 µM) throughout.

As for `O=c1[nH]c(=O)n([C@H]2C[C@H](O)[C@@H](CO)O2)cc1/C=C/Br` [BRIVUDINE], the MIC in test [1] and in test [2] was 3.2 µg/mL (≈ 9.61 µM) throughout.

With `CCCCCCNC(=S)Nc1ccc(-c2n[nH]c(=S)n2C)cc1`, the MIC in test [1] and in test [2] was 80 µg/mL (≈ 229 µM) in each case.

For `CNC(=S)Nc1ccc(-c2nnc(SCc3ccccc3)n2C)cc1`, the MIC in test [1] and in test [2] was over 16 µg/mL each time.

As to `C=CCNC(=S)Nc1ccc(-c2nnc(SCc3ccc(Cl)cc3Cl)n2C)cc1`, the MIC in test [1] and in test [2] was over 16 µg/mL in each case.

In the case of `S=C(Nc1ccc(Cl)cc1)Nc1ccc(-c2n[nH]c(=S)n2-c2ccccc2)cc1`, the MIC in test [1] and in test [2] was over 16 µg/mL throughout.

Regarding `C=CCn1c(COc2ccc(NC(=S)NC)cc2)n[nH]c1=S`, the MIC in test [1] and in test [2] was over 400 µg/mL each time.

With `C=CCNC(=S)Nc1ccc(-c2n[nH]c(=S)n2-c2ccccc2)cc1`, the MIC in test [1] and in test [2] was over 80 µg/mL each time.

For the compound `C=CCNC(=S)Nc1ccc(-c2n[nH]c(=S)n2CCCCCC)cc1`, the MIC in test [1] and in test [2] was over 16 µg/mL each time.

Regarding `CCCCCCNC(=S)Nc1ccc(-c2n[nH]c(=S)n2CCCCCC)cc1`, the MIC in test [1] and in test [2] was over 3.2 µg/mL in each case.

For `CCNC(=S)Nc1ccc(-c2n[nH]c(=S)n2-c2ccccc2)cc1`, the MIC in test [1] and in test [2] was over 3.2 µg/mL in each case.

Turning to `C=CCNC(=S)Nc1ccc(OCc2n[nH]c(=S)n2CC)cc1`, the MIC in test [1] and in test [2] was 240 µg/mL (≈ 687 µM) in each case.

For the compound `S=C(Nc1ccccc1)Nc1ccc(-c2n[nH]c(=S)n2-c2ccccc2)cc1`, the MIC in test [1] and in test [2] was over 80 µg/mL throughout.

In the case of `CCNC(=S)Nc1ccc(OCc2n[nH]c(=S)n2C)cc1`, the MIC in test [1] and in test [2] was over 400 µg/mL throughout.

As for `S=C(Nc1ccccc1)Nc1ccc(OCc2n[nH]c(=S)n2-c2ccccc2)cc1`, the MIC in test [1] and in test [2] was over 80 µg/mL each time.

Turning to `Cn1c(COc2ccc(NC(=S)Nc3ccccc3)cc2)n[nH]c1=S`, the MIC in test [1] and in test [2] was over 80 µg/mL throughout.

In the case of `C=CCNC(=S)Nc1ccc(-c2n[nH]c(=S)n2C)cc1`, the MIC in test [1] and in test [2] was 240 µg/mL (≈ 786 µM) throughout.

Turning to `Cn1c(COc2ccc(N)cc2)n[nH]c1=S`, the MIC in test [1] and in test [2] was 240 µg/mL (≈ 1020 µM) each time.

As to `CCNC(=S)Nc1ccc(OCc2n[nH]c(=S)n2-c2ccccc2)cc1`, the MIC in test [1] and in test [2] was over 400 µg/mL in each case.

Consider `CNC(=S)Nc1ccc(-c2n[nH]c(=S)n2C)cc1`, for which the MIC in test [1] and in test [2] was 240 µg/mL (≈ 859 µM) throughout.

Take `C=CCNC(=S)Nc1ccc(OCc2n[nH]c(=S)n2CC=C)cc1`: the MIC in test [1] and in test [2] was 240 µg/mL (≈ 664 µM) in each case.

As for `C=CCNC(=S)Nc1ccc(-c2n[nH]c(=S)n2CCc2ccccc2)cc1`, the MIC in test [1] and in test [2] was over 80 µg/mL in each case.

For the origin of these results see ChEMBL document CHEMBL1149790, “Synthesis of some novel thiourea derivatives obtained from 5-[(4-aminophenoxy)methyl]-4-alkyl/aryl-2,4-dihydro-3H-1,2,4-triazole-3-thiones and evaluation as antiviral/anti-HIV and anti-tuberculosis agents” (Eur J Med Chem, 2008).
